Test results: PMC10692477 (Acta Pharmaceutica Sinica. B, 2023)

Legend:
NCI-H1299 cells [1] = assay: NCI-H1299 cell wound healing assay; assay type: cell-based; conditions: NCI-H1299, GAS6 500 ng/mL, 24 h
How it was run: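 NCI-H1299 monolayers were scratched, then given GAS6 500 ng/mL alone or with graded concentrations of the test compound for 24 h. Wound closure was imaged at 0 and 24 h, in triplicate.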

NCI-H1299 cells [2] = assay: NCI-H1299 cell viability under GAS6; assay type: cell-based; conditions: same conditions as cell motility; GAS6 500 ng/mL, 24 h
How it was run: (§1)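 NCI-H1299 or SNU449 cells were seeded at low density in growth medium and incubated overnight. They were then stimulated with GAS6 500 ng/mL and treated with graded concentrations of the test compound for 24 h. Viability was read by CCK-8.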

[3] = Pharmacokinetics in ICR mice; assay type: in vivo; conditions: mouse, serum
BaF3/TEL-AXL cells = assay: BaF3/TEL-AXL cell viability; assay type: cell-based; conditions: 48 h, read-out: IC50 Cell viability
AXL kinase = target: T1, AXL kinase (Homo sapiens, UniProt P30530); assay: AXL kinase inhibition, ELISA; assay type: biochemical; conditions: IC50 AXL kinase, ELISA; mean ± SD of two independent experiments
T1 sequence (P30530 26-894): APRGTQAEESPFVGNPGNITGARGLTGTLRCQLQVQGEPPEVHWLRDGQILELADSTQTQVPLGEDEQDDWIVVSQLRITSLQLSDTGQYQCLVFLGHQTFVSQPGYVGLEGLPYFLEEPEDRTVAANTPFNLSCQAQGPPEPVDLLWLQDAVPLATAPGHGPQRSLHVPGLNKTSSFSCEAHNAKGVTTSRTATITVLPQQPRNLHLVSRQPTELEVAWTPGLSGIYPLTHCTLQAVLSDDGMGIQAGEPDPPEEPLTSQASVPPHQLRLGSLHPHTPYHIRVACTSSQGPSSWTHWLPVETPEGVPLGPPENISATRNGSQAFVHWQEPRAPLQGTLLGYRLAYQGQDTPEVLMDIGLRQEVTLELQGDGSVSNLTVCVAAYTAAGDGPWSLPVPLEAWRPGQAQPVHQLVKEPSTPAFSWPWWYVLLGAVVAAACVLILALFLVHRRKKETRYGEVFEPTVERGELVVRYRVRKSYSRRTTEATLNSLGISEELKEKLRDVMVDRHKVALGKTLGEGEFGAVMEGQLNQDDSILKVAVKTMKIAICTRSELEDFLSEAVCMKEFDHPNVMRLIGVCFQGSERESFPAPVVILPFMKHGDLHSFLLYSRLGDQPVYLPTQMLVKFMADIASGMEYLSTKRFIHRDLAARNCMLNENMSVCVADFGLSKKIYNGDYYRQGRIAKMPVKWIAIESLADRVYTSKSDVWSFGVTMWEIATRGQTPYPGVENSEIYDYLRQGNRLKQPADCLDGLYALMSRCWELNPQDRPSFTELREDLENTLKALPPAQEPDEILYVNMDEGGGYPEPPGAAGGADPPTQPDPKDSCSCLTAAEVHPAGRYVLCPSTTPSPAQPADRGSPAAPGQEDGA

EBC-1 cells = assay: EBC-1 cell viability; assay type: cell-based; conditions: Homo sapiens, EBC-1, 72 h, read-out: IC50 viability of EBC-1 cells
How it was run: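 EBC-1 cells were seeded at low density in growth medium and incubated overnight. They were then treated with graded concentrations of the test compound for 72 h. Viability was read by CCK-8, and IC50 was obtained by four-parameter concentration–response curve fitting.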

AXL signaling pathway [4] = assay: GAS6-stimulated AXL signaling in NCI-H1299 cells, Western blot; assay type: cell-based; conditions: NCI-H1299, 1 h treatment, GAS6 500 ng/mL 15 min
How it was run: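 NCI-H1299 cells in exponential growth were serum-deprived for 24 h, then given the test compound for 1 h and stimulated with GAS6 500 ng/mL for 15 min. Lysis was in 1× SDS sample buffer, followed by 10% SDS-PAGE and nitrocellulose transfer.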

[5] = tested on: BaF3/TEL-AXL mouse xenograft; assay: BaF3/TEL-AXL cell-derived mouse xenograft model; conditions: for body weight of tumor-bearing mice during the treatment: 4 and 20 mg/kg po qd
AXL signaling pathway [6] = assay: AXL signaling in BaF3/TEL-AXL cells, Western blot; assay type: cell-based; conditions: 1 h
How it was run: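 BaF3/TEL-AXL cells in exponential growth were exposed to the test compound at the indicated concentrations for 1 h. Cells were lysed in 1× SDS sample buffer, run on 10% SDS-PAGE and transferred to nitrocellulose.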

c-Met kinase = c-Met kinase (Homo sapiens, UniProt P08581); assay: c-Met kinase inhibition, ELISA; assay type: biochemical
How it was run: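 c-Met inhibition was measured by an ELISA-based kinase assay following a previously reported method. IC50 values were calculated from inhibition curves with a modified 4-parameter logistic model, from at least two separate experiments.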

other 55 tested kinases = assay: Kinase selectivity panel of 62 kinases; assay type: biochemical, human; conditions: 100 nmol/L
SNU449 cells [7] = assay: GAS6-stimulated SNU449 cell invasion; assay type: cell-based; conditions: 20 nmol/L, GAS6 500 ng/mL, 24 h
How it was run: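 SNU449 cells were seeded in top chambers with matrigel-coated membrane inserts. The lower chamber held serum-free medium with GAS6 500 ng/mL, and the test compound was added to both sides. After 24 h, non-invading cells were removed. Invaded cells were fixed in 90% ethanol for 1 h, stained with 0.1% crystal violet for 15 min at room temperature, and imaged.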

NCI-H1299 cells [8] = assay: GAS6-stimulated NCI-H1299 cell migration; assay type: cell-based; conditions: 20 nmol/L, GAS6 500 ng/mL, 24 h
How it was run: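 NCI-H1299 cells (1.5 × 10^5 per well) in serum-free medium were placed in Transwell inserts with 8 μm pores. The lower chamber held serum-free medium with GAS6 500 ng/mL, and the test compound was added to both sides of the membrane. After 24 h, non-migrated cells were swabbed off. Migrated cells were fixed in 90% ethanol for 1 h, stained with 0.1% crystal violet for 15 min at room temperature, and imaged by microscopy.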

SNU449 cells [9] = assay: SNU449 cell viability under GAS6; assay type: cell-based; conditions: same conditions as cell motility; GAS6 500 ng/mL, 24 h
How it was run: as §1

AXL phosphorylation = assay: Intratumoral AXL phosphorylation, immunoblotting of tumor tissues; assay type: in vivo, nude mice; conditions: tumor tissues 1 h after last dosage; 4 and 20 mg/kg groups
E-cadherin expression = E-cadherin expression in GAS6-stimulated NCI-H1299 cells, immunoblotting; assay type: cell-based; conditions: NCI-H1299, GAS6 500 ng/mL, 48 h
[10] = 20 mg/kg po qd, 7 consecutive days

c-Met kinase, sequence (P08581 25-1390): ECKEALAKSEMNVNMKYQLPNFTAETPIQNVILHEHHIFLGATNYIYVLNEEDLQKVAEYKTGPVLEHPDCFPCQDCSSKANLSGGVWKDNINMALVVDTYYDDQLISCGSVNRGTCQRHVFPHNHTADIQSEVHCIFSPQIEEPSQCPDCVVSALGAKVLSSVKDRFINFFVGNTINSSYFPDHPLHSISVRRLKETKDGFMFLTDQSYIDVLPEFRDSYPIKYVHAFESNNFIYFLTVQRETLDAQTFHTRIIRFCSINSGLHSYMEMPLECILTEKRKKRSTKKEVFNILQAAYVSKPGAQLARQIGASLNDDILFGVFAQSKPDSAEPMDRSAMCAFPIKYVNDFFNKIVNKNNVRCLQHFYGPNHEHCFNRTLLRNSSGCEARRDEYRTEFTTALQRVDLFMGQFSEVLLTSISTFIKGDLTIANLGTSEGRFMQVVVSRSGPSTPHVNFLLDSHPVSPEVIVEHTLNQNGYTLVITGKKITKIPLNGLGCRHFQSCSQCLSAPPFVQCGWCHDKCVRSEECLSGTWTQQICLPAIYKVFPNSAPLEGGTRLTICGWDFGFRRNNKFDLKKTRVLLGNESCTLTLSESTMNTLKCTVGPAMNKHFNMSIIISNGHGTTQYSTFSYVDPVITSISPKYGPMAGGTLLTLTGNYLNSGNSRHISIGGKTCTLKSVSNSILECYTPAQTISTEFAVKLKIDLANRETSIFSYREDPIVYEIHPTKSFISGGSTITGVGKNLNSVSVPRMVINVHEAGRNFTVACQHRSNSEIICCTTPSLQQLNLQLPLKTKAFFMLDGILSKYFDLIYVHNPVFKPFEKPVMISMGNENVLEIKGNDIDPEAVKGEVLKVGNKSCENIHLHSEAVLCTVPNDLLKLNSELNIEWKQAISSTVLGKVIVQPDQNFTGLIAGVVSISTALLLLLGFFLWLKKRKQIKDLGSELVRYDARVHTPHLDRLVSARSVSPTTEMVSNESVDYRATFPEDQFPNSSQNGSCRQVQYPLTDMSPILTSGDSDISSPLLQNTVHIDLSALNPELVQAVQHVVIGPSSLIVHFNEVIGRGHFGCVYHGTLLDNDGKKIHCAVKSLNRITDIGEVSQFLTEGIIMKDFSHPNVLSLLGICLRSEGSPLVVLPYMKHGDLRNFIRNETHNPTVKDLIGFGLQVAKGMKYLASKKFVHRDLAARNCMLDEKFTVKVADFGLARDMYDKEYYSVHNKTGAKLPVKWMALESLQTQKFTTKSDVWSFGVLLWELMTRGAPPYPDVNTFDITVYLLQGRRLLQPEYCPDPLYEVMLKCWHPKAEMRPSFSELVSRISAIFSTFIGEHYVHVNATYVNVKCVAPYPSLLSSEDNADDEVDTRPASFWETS

Structure (SMILES) | AUC(0-inf) ([3]; iv, 5 mg/kg) | AUC(0-t) ([3]; iv, 5 mg/kg) | clearance ([3]; iv, 5 mg/kg) | half-life ([3]; iv, 5 mg/kg) | AUC(0-inf) ([3]; po, 10 mg/kg) | AUC(0-t) ([3]; po, 10 mg/kg) | Cmax ([3]; po, 10 mg/kg) | Tmax ([3]; po, 10 mg/kg) | bioavailability ([3]; po, 10 mg/kg) | half-life ([3]; po, 10 mg/kg) | IC50 (BaF3/TEL-AXL cells) | p-AKT level (AXL signaling pathway [4]) | p-STAT3 level (AXL signaling pathway [4]) | TGI [5, 10] | body weight of tumor-bearing mice during the treatment [5] | also measured
COc1cc2nccc(Oc3ccc(NC(=O)c4c5n(n(-c6ccc(F)cc6)c4=O)CCCC5)cc3)c2cc1OC [Compound 59] | 21600 ng·h/mL | 20500 ng·h/mL | 3.86 mL/min/kg | 1.67 h | 14900 ng·h/mL | 14800 ng·h/mL | 2300 ng/mL | 1 h | 36.1% | 2.94 h | 1.5 ± 0.4 nM | significantly inhibited | significantly inhibited | 89.4% | no significant body weight loss | GAS6-accelerated wound healing (NCI-H1299 cells [1]): obviously inhibited; cell viability of NCI-H1299 cells (NCI-H1299 cells [2]): no significant inhibitory effects; IC50 (AXL kinase): 3.5 ± 0.8 nM; IC50 (EBC-1 cells): 535 nM; p-ERK (AXL signaling pathway [4]): marginally inhibited; phosphorylation of AXL induced by GAS6 (AXL signaling pathway [4]): significantly inhibited; p-ERK (AXL signaling pathway [6]): a bit weaker inhibtion; phosphorylation of AKT (AXL signaling pathway [6]): dose-dependently inhibited; phosphorylation of AXL (AXL signaling pathway [6]): dose-dependently inhibited; phosphorylation of STAT3 (AXL signaling pathway [6]): dose-dependently inhibited; IC50 (c-Met kinase): 17.3 nM; Inhibition rate, other 55 tested kinases (other 55 tested kinases): less than 50%; SNU449 cell invasion (SNU449 cells [7]): significant inhibition; NCI-H1299 cell migration (NCI-H1299 cells [8]): significant reduction; cell viability of SNU449 cells (SNU449 cells [9]): no significant inhibitory effects; intratumoral AXL phosphorylation (p-AXL) (AXL phosphorylation): robust inhibitions; GAS6-induced downregulation of E-cadherin expression (E-cadherin expression): significantly reversed
Nc1nc(Nc2ccc3c(c2)CC[C@@H](N2CCCC2)CC3)nn1-c1cc2c(nn1)-c1ccccc1CCC2 [BGB324, reference compound] |  |  |  |  |  |  |  |  |  |  | 95.1 ± 3.7 nM | significantly inhibited | significantly inhibited |  |  | TGI ([5]; 50 mg/kg po bid): 92.0%
COc1cc2ncnc(Oc3ccc(NC(=O)c4c5n(n(-c6cccc(F)c6)c4=O)CCCC5)cc3F)c2cc1OC [Compound 18] | 42100 ng·h/mL | 34800 ng·h/mL | 2.05 mL/min/kg | 10.4 h | 16000 ng·h/mL | 15900 ng·h/mL | 2970 ng/mL | 2 h | 22.9% | 3.24 h | < 0.1 nM |  |  | 93.4% | no significant body weight loss | TGI ([5]; 4 mg/kg po qd, 7 consecutive days): 89.5%
